In data set [1] the test system is Human immunodeficiency virus 1. In words: Antiviral activity against HIV1 3B infected in human MT4 cells assessed as protection from virus-induced cytopathogenicity after 4 days by MTT assay. The format is functional, organism-based. The note with it: Human immunodeficiency virus 1, 3B, MT4, 96 h. The procedure, abridged: (§1)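 MT-4 cells at 1 × 10⁵ cells/mL infected with HIV (IIIB or ROD) at a multiplicity of infection of 0.02, using virus stocks titrated in MT-4 cells as CCID₅₀. Compound present during a 4-day incubation at 37 °C. Viable cells counted by MTT. EC₅₀ is the concentration protecting cells against viral cytopathogenicity by 50%. Values are means of at least two separate experiments.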
For orientation: Cytopathic effects are the visible damage that an infection or toxin causes in cultured cells.

A short description of data set [2]: Cytotoxicity against human MT4 cells after 4 days by MTT assay. Type of data set: cell-based. Put shortly:
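Uninfected MT-4 cells were run in parallel with the antiviral assay: 4 days at 37 °C with compound, then viability read by MTT. CC₅₀ is the concentration that reduces viability of uninfected cells by 50%. Values are means of at least two separate experiments.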
Background: Formazan colour is commonly taken as a measure of viable cells.

Data set [3] in a line: Selectivity index, ratio of CC50 for human MT4 cells to EC50 for HIV1 3B. The format is toxicity, cell-based. The note with it: read-out: Ratio CC50/EC50. The procedure, abridged: (§2)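 Selectivity index is CC₅₀ in uninfected MT-4 cells divided by EC₅₀ against the given strain (IIIB or ROD). Both values come from parallel 4-day MTT assays, with cells infected at a multiplicity of infection of 0.02.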

Data set [4] in a line: Selectivity index, ratio of CC50 for human MT4 cells to EC50 for HIV2 ROD. The format is toxicity, cell-based. The following applies: read-out: Ratio CC50/EC50. Put shortly:
as §2

Data set [5] concerns Human immunodeficiency virus 2. In words: Antiviral activity against HIV2 ROD infected in human MT4 cells assessed as protection from virus-induced cytopathogenicity after 4 days by MTT assay. Type of data set: functional, organism-based. The note with it: Human immunodeficiency virus 2, ISOLATE ROD, MT4, 96 h. Put shortly:
as §1

For data set [6], the system named is Human immunodeficiency virus 1. In words: Antiviral activity against HIV1 expressing reverse transcriptase K103N/Y181C double mutant infected in human MT4 cells assessed as protection against virus-induced cytopathogenicity after 4 days by MTT assay. The format is functional, organism-based. The note with it: Human immunodeficiency virus 1, MT4, 96 h. The procedure, abridged:
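RES056 strain (carries K103N and Y181C), titrated in MT-4 cells as CCID50. MT-4 cells at 1 × 10⁵ cells/mL infected at MOI 0.02 and incubated 4 days at 37 °C with compound. Viable cells counted by MTT. EC50 is the concentration protecting cells by 50% against viral cytopathogenicity. Values are means of at least two separate experiments.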

Data set [7] has as its system Human immunodeficiency virus 1. In words: Ratio of nevirapine EC50 to compound EC50 for HIV1 3B infected in human MT4 cells. The format is functional.
In data set [8] the test system is Human immunodeficiency virus 1. In words: Ratio of delavirdine EC50 to compound EC50 for HIV1 3B infected in human MT4 cells. Type of data set: functional.

pEC50: −log10 of the molar value.

Take `N#Cc1ccc(Nc2nccc(/C(=N\O)c3ccc(F)cc3)n2)cc1`: the pEC50 in data set [1] is 6.08; in data set [5], 4.70; in data set [6], 4.86. The cytotoxic concentration (CC50) at 96 h in data set [2] is greater than 377 µM. The selectivity ratio in data set [3] was greater than 456; in data set [4] it was greater than 19.

Turning to `N#Cc1ccc(Nc2nccc(/C(=N\O)c3ccc(Cl)cc3)n2)cc1`, the pEC50 is 7.08 in data set [1], no more than 5.13 in data set [5] and no more than 5.12 in data set [6]. For the same molecule, the midpoint of cytotoxicity in data set [2], the CC50 at 96 h, lay at 17.2 µM. The selectivity ratio in data set [3] is 209; in data set [4] it was no more than 2.

`N#Cc1ccc(Nc2nccc(/C(=N\O)c3ccccc3Br)n2)cc1`: the negative-log EC50 (pEC50) in data set [1] is 8.30; in data set [5], less than 4.88; in data set [6] it was less than 4.88. Also, in data set [2], the CC50 at 96 h was 13.2 µM. For the same molecule, the selectivity ratio in data set [3] is 2500; in data set [4] it was less than 1.

Regarding `N#Cc1ccc(Nc2nccc(/C(=N\O)c3cccc(Br)c3)n2)cc1`, the pEC50 is 6.44 in data set [1], less than 4.63 in data set [5] and less than 4.63 in data set [6]. The molecule also registered a CC50 at 96 h in data set [2] of 23.5 µM. In addition, the selectivity ratio in data set [3] was 65; in data set [4], less than 1.

Regarding `N#Cc1ccc(Nc2nccc(/C(=N\O)c3ccc(Br)cc3)n2)cc1`, the negative-log EC50 (pEC50) in data set [1] is 6.90; in data set [5] it was no more than 5.30; in data set [6] it was no more than 5.14. For the same molecule, the midpoint of cytotoxicity in data set [2], the CC50 at 96 h, lay at 26 µM. The selectivity ratio in data set [3] is 205; in data set [4], no more than 5.

In the case of `Cc1ccccc1/C(=N/O)c1ccnc(Nc2ccc(C#N)cc2)n1`, the pEC50 in data set [1] is 7.32; in data set [5] it was less than 4.52; in data set [6] it was no more than 5.80. Further, the midpoint of cytotoxicity in data set [2], the CC50 at 96 h, lay at 29.9 µM. In addition, the selectivity ratio is 619 in data set [3] and less than 1 in data set [4].

For `Cc1ccc(/C(=N/O)c2ccnc(Nc3ccc(C#N)cc3)n2)cc1`, the pEC50 in data set [1] was 8.22; in data set [5], no more than 5.18; in data set [6], no more than 5.29. In data set [2], the 50% cytotoxic concentration (CC50) at 96 h was found to be 13.3 µM. Besides, the values for the selectivity ratio in data set [3] and in data set [4] were 2390 and no more than 2, respectively.

`N#Cc1ccc(Nc2nccc(/C(=N\O)c3cccc(F)c3)n2)cc1`: the pEC50 in data set [1] was 6.65; in data set [5], no more than 5.08; in data set [6], no more than 5.17. Also, the cytotoxic concentration (CC50) at 96 h in data set [2] stood at 15.3 µM. Also, the selectivity ratio in data set [3] was 67.9; in data set [4], no more than 2.

On to `Cc1cccc(/C(=N/O)c2ccnc(Nc3ccc(C#N)cc3)n2)c1`, for which the negative logarithm of the EC50 (pEC50) in data set [1] is 7.49; in data set [5], no more than 4.94; in data set [6], 5.34. In addition, in data set [2], the CC50 at 96 h came to 20 µM. Also, the selectivity ratio in data set [3] is 626; in data set [4], less than 1.

Turning to `COc1cccc(/C(=N/O)c2ccnc(Nc3ccc(C#N)cc3)n2)c1`, the negative logarithm of the EC50 (pEC50) in data set [1] was 7.60; in data set [5], 5.08; in data set [6], 5.06. The molecule further registered a CC50 at 96 h in data set [2] of 30.5 µM. For the same molecule, the results for the “Ratio EC50” value in data set [7] and in data set [8] were 8 and 29, respectively. Moreover, the selectivity ratio in data set [3] came out at 1220; in data set [4] it was 3.67.

Take `COc1ccc(/C(=N/O)c2ccnc(Nc3ccc(C#N)cc3)n2)cc1`: the pEC50 was 7.89 in data set [1], no more than 5.33 in data set [5] and 4.99 in data set [6]. In data set [2], this molecule gave a CC50 at 96 h of 50.2 µM. Further, the selectivity ratio in data set [3] was 3790; in data set [4], no more than 11.

In the case of `CC(C)(C)c1ccc(/C(=N/O)c2ccnc(Nc3ccc(C#N)cc3)n2)cc1`, the negative logarithm of the EC50 (pEC50) was 6.84 in data set [1], no more than 4.47 in data set [5] and 5.14 in data set [6]. Further, the midpoint of cytotoxicity in data set [2], the CC50 at 96 h, lay at 33.7 µM. Further, the figures for the selectivity ratio in data set [3] and in data set [4] were 234 and less than 1, respectively.

As to `N#Cc1ccc(Nc2nccc(/C(=N\O)c3ccccc3Cl)n2)cc1`, the negative-log EC50 (pEC50) is 7.89 in data set [1], less than 4.90 in data set [5] and less than 4.90 in data set [6]. For the same molecule, in data set [2], the CC50 at 96 h turned out to be 12.6 µM. Further, the selectivity ratio was 997 in data set [3] and less than 1 in data set [4].

On to `N#Cc1ccc(Nc2nccc(/C(=N\O)c3cccc(Cl)c3)n2)cc1`, for which the negative logarithm of the EC50 (pEC50) in data set [1] is 6.53; in data set [5] it was no more than 5.14; in data set [6] it was less than 4.83. Further, in data set [2], it took 30.4 µM to reach half-maximal cytotoxicity (CC50 at 96 h). Further, the selectivity ratio is 102 in data set [3] and no more than 4 in data set [4].

Turning to `Cc1cc(C)cc(/C(=N/O)c2ccnc(Nc3ccc(C#N)cc3)n2)c1`, the negative-log EC50 (pEC50) was 7.33 in data set [1], no more than 5.05 in data set [5] and 5.10 in data set [6]. The same molecule yielded a CC50 at 96 h in data set [2] of 35.9 µM. For the same molecule, the selectivity ratio is 756 in data set [3] and no more than 4 in data set [4].

Turning to `N#Cc1ccc(Nc2nccc(/C(=N\O)c3ccccc3)n2)cc1`, the values for the pEC50 in data set [1], in data set [5] and in data set [6] were 6.24, no more than 4.85 and 5.25, respectively. Moreover, it took 14 µM to reach half-maximal cytotoxicity in data set [2] (CC50 at 96 h). In addition, the selectivity ratio in data set [3] is 24.6; in data set [4], less than 1.

For the molecule `N#Cc1ccc(Nc2nccc(/C(=N\O)c3ccccc3F)n2)cc1`, the negative-log EC50 (pEC50) is 7.28 in data set [1], less than 5.25 in data set [5] and less than 5.25 in data set [6]. Further, the CC50 at 96 h in data set [2] came out at 5.67 µM. Besides, the selectivity ratio in data set [3] is 106; in data set [4], less than 1.

`N#Cc1ccc(Nc2nccc(/C(=N\O)c3cccc4ccccc34)n2)cc1`: the pEC50 in data set [1] was 7.41; in data set [5] it was less than 4.48; in data set [6] it was less than 4.48. The 50% cytotoxic concentration (CC50) at 96 h in data set [2] was 33.1 µM. Moreover, the results for the selectivity ratio in data set [3] and in data set [4] were 844 and less than 1, respectively.

Take `N#Cc1ccc(Nc2nccc(/C(=N\O)c3ccc4ccccc4c3)n2)cc1`: the figures for the negative-log EC50 (pEC50) in data set [1], in data set [5] and in data set [6] were 7.33, less than 4.85 and less than 4.85, respectively. The molecule also yielded a 50% cytotoxic concentration (CC50) at 96 h in data set [2] of 31.6 µM. The selectivity ratio in data set [3] was 673; in data set [4], less than 1.

Take `CC(C)Nc1cccnc1N1CCN(C(=O)c2cc3cc(NS(C)(=O)=O)ccc3[nH]2)CC1` [DELAVIRDINE]: the pEC50 in data set [1] is 6.14; in data set [6], less than 4.36. The CC50 at 96 h in data set [2] is greater than 43.8 µM. Moreover, the selectivity ratio in data set [3] is greater than 62.

The molecule `O=C1Nc2ccc(Cl)cc2[C@@](C#CC2CC2)(C(F)(F)F)O1` [EFAVIRENZ] came in with a CC50 at 96 h in data set [2] greater than 6.34 µM. In addition, the pEC50 in data set [6] is 6.74.

Take `Cc1ccnc2c1NC(=O)c1cccnc1N2C1CC1` [NEVIRAPINE]: the pEC50 in data set [1] is 6.70; in data set [6], less than 4.82. This molecule came in with a CC50 at 96 h in data set [2] greater than 15 µM. Further, in data set [3], the selectivity ratio was greater than 75.

For orientation: pEC50 means the EC50 on a negative log10 scale, so that one unit is a factor of ten. The term CC50 denotes the concentration giving 50% cytotoxicity. A high value points to better tolerance by the cells.

Values taken from ChEMBL document CHEMBL1156184, “Synthesis and biological evaluation of 4-(hydroxyimino)arylmethyl diarylpyrimidine analogues as potential non-nucleoside reverse transcriptase inhibitors against HIV” (Bioorg Med Chem, 2010).
